# Test results from PubChem BioAssay.
# The source made the active and inactive calls.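 Rule for the calls, unless noted: active = inhibition above 20% together with a positive visual image hit; inconclusive = visual image hit but inhibition not above 20%; inactive = no visual image hit.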
# Assays:
# [1] = inhibitors of TNFa-induced NFkB p65 translocation, primary screen, imaging, HUVEC, MLSMR starter and 10KST1 sets (AID 438); conditions: HUVEC TNFa-induced p65 nuclear translocation; cell count: measured here: nuclei count (cytotoxicity indicator), at 2.08 µM; inhibition: at 2 µM, stronger effect = higher value, 0% TNFa-plus-vehicle, 100% no-TNFa wells;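 note: compound added about 3h40 before a 20 min TNFalpha stimulation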;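 for inhibition: signal is the nuclear over cytoplasmic p65 intensity ratio per well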
# [2] = endothelial E-selectin expression blockers – imaging, HUVEC, immunofluorescence, MLSMR starter and 10KST1 sets, primary screen (AID 487;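 active = visually confirmed hit in the image check and inhibition above 20%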;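 for inhibition: signal is fraction of cell area covered by stained E-selectin grains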;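 for nuclei count: 100% = median nuclei count of all wells on the same plate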); conditions: HUVEC TNFalpha-induced E-selectin immunofluorescence imaging, at 2 µM; inhibition: stronger effect = higher value; nuclei count: measured here: cell number, toxicity
# [3] = Primary imaging screen for DUSP6 inhibitors that restore phospho-Erk in transfected HeLa cells, chemical complementation (AID 609;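 active = compounds giving at least 50% inhibition in the cell-based MKP-3 phosphatase rescue imaging test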;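 for inhibition: phospho-Erk level distribution per well compared with pooled transfected vehicle control wells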); conditions: HeLa MKP-3 transfected, phospho-Erk imaging KS statistic, at 10 µM, cells stimulated with TPA for 15 min
# [4] = target: Dual specificity protein phosphatase 6 (Homo sapiens) (UniProt Q16828); assay: as above; conditions: HeLa MKP-3 transfected, phospho-Erk imaging KS statistic; at 10 µM; stronger effect = higher value; cells stimulated with TPA for 15 min
# [5] = target: Voltage-gated potassium channel subunit beta-2 (Rattus norvegicus) (UniProt P62483); assay: inhibitors of rat Kvbeta2 reductase activity – biochemical, NADPH fluorescence, primary screen (AID 622;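 active = fluorescence slope higher than the sample average by over 3 SD, cut at about -0.22 in these data, passing the limit was not always enough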;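 note: slope of raw intensity against log time taken from 70 to 1610 s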); conditions: recombinant KvBeta, 4-cyanobenzaldehyde reduction, at 10 µM, stronger effect = higher value
# [6] = target: Voltage-gated potassium channel subunit beta-2 (Rattus norvegicus) (UniProt P62483); assay: enhancers of rat Kvbeta2 NADPH turnover – biochemical, NADPH fluorescence, primary screen (AID 623;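 active = NADPH fluorescence slope more negative than the mean of all samples by about 3 SD, 99.7% confidence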;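 note: fluorescence intensity change per second fitted from 20 to 320 s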); conditions: Recombinant KvBeta, NADPH fluorescence decrease slope, 10 min; at 10 µM; stronger effect = lower value
# [7] = target: Alpha-2C adrenergic receptor (Homo sapiens) (UniProt P18825); assay: compounds altering alpha2C-coupled GIRK flux – cell-based, HEK293 alpha2C/GIRK1/2, thallium flux, primary screen (AID 624;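 active = fluorescence slope after compound addition differing from the mean of all screened samples at 99.7% confidence, in either direction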;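 note: slope of fluorescence ratio to pre-addition baseline per second over 15 to 24 s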); conditions: thallium flux BTC fluorescence, at 10 µM, actives lie on both sides
# [8] = inhibitors of larval lipid processing in zebrafish, primary screen, whole organism, PED6 fluorescence, gall bladder and intestine (AID 686;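 active = a full or partial loss of lipid-probe fluorescence in the fish gall bladder, intestine or both, judged by eye; inactive = no fluorescence loss, or compound toxic to the fish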;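 note: larvae 5 to 7 days old with five fish per well; signal comes from phospholipase A2 cleavage of quenched PED6 carried via bile; overnight exposure to compound and PED6 before scoring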); conditions: Zebrafish larvae PED6 lipid processing, fluorescence scoring; screened at 20 µM (by protocol)
# Outline: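 System: live zebrafish larvae aged 5-7 days, whole organism; measure: graded gall bladder and intestinal fluorescence inhibition per well; incubation: overnight exposure; reagent: ingested quenched lipid PED6 at 100 nM; signal: By-eye fluorescence microscopy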
# [9] = loss of swimming-algae plug formation – whole organism, Chlamydomonas reinhardtii, WT vs cilia-less mutant, absorbance, 96-well, primary screen (AID 463189;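 active = inhibition at or above 50% relative to wild type and mutant plate controls; inactive = inhibition below 50%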;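 note: 0% = wild type cc124 cells in DMSO and 100% = ciliumless bld1 mutant cells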); conditions: Chlamydomonas reinhardtii gravitaxis, OD600 absorbance, 2 days; at 10 µM; stronger effect = higher value
# [10] = measured here: cell density z-score
# [11] = measured here: nuclear c-Myc green intensity z-score
# [12] = measured here: nuclear pErk red intensity z-score, stronger effect = higher value
# Chain of Voltage-gated potassium channel subunit beta-2 (Rattus norvegicus) (P62483 whole entry, looked up): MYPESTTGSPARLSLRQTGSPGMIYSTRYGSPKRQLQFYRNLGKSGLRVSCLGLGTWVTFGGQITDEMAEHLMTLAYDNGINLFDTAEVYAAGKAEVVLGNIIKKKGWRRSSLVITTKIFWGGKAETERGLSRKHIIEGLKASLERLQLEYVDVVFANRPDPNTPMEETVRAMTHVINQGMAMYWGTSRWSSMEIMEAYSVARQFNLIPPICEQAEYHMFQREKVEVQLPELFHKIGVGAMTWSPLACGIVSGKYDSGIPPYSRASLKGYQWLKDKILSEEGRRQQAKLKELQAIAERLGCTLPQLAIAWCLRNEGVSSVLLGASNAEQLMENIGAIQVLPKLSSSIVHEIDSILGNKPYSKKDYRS
# Chain of Dual specificity protein phosphatase 6 (Homo sapiens) (Q16828 whole entry, looked up): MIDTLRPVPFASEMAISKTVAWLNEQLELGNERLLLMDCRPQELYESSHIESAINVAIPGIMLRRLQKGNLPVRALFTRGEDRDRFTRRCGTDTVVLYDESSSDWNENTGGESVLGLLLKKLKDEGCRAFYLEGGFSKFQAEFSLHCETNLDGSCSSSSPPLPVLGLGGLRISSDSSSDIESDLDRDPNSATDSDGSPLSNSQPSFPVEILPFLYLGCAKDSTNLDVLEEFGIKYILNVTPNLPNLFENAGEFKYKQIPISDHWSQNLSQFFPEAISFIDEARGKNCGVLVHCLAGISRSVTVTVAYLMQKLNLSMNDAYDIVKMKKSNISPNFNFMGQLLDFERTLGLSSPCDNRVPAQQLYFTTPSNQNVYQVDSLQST
# Chain of Alpha-2C adrenergic receptor (Homo sapiens) (P18825 whole entry, looked up): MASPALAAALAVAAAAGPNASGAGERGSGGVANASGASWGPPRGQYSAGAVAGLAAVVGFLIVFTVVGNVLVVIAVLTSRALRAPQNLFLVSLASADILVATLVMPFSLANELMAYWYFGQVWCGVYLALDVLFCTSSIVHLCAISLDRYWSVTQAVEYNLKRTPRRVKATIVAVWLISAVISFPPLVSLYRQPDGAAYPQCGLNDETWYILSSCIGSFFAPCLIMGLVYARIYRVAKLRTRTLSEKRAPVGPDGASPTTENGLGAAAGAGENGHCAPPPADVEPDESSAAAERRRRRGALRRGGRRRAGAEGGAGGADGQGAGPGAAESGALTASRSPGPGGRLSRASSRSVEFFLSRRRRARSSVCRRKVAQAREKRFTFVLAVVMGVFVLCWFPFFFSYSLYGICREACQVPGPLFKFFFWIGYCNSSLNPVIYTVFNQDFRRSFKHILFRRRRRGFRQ
Structure (SMILES),cell count [1],inhibition [1],inhibition [2],nuclei count [2] [%],"z-score [3, 10]","z-score [3, 11]","z-score [3, 12]",inhibition [4],fluorescence slope [5],NADPH fluorescence slope [6],slope [7],outcome [8],inhibition [9]
CCOC(=O)C1CCN(c2nc3ccccc3nc2C(C#N)C(=O)NCCc2ccccc2)CC1 (stereo unspecified),441,3.4% (inactive),-167% (inactive),184,0.0297,0.625,-0.588,13.2% (inactive),-0.426 (inactive),-6.6e-05 (inactive),0.00158 (inactive),inactive,13.3% (inactive)
COC(=O)c1sccc1NC(=O)c1c(C)cc(=O)oc1C,553,2.4% (inactive),-142% (inactive),138,0.942,0.338,-0.793,-8.76% (inactive),-0.515 (inactive),-3.4e-05 (inactive),0.00537 (inactive),inactive,-11.2% (inactive)
CC1CN(C2CCN(S(=O)(=O)c3ccc4ccccc4c3)CC2)CC(C)O1 (stereo unspecified),396,-19.4% (inactive),-273% (inactive),173,0.701,-1.69,1.26,-0.159% (inactive),-0.389 (inactive),-3.5e-05 (inactive),0.00656 (inactive),inactive,110% (active)
CCOc1ccc(-c2nn3c(-c4ccc(OC)cc4)nnc3s2)cc1,620,-14.6% (inactive),-58.9% (inactive),162,0.559,-1.74,0.0677,2.92% (inactive),-0.443 (inactive),-7.7e-05 (inactive),0.00846 (inactive),inactive,5.79% (inactive)
COc1ccc(OC)c(C2/C(=C(/O)c3cnn(-c4ccccc4)c3C)C(=O)C(=O)N2CCN(C)C)c1 (stereo unspecified),452,1.9% (inactive),8.9% (inactive),86.9,-1.51,0.604,-0.829,-1.75% (inactive),-0.47 (inactive),-9.5e-06 (inactive),0.00657 (inactive),inactive,12% (inactive)
COC(=O)C1=C(N)Oc2cc(C)oc(=O)c2C1c1ccncc1 (stereo unspecified),346,-2.7% (inactive),29.3% (inactive),149,-0.595,-0.189,1.46,-2.59% (inactive),-0.404 (inactive),-0.000149 (inactive),0.00558 (inactive),active; weak signal in gallbladder and intestine,28.1% (inactive)
Cc1c(/C(O)=C2\C(=O)C(=O)N(CCN(C)C)C2c2cccnc2)cnn1-c1ccccc1 (stereo unspecified),512,-1.7% (inactive),-140% (inactive),139,1.11,-1.54,0.165,-8.76% (inactive),-0.564 (inactive),-7.1e-05 (inactive),0.00465 (inactive),inactive,-1.73% (inactive)
O=C(O)C(Cc1c[nH]c2ccccc12)NS(=O)(=O)c1cccc2nsnc12 (stereo unspecified),564,-1.2% (inactive),-96.3% (inactive),160,-0.832,-0.134,0.46,19.1% (inactive),-0.487 (inactive),-5.5e-05 (inactive),0.00789 (inactive),inactive,-3.63% (inactive)
CCOc1ccc(Cc2nc(N)nc(N)n2)cc1,344,-18.3% (inactive),-269% (inactive),155,-1.09,-0.542,-0.613,-8.76% (inactive),-0.447 (inactive),-0.000176 (inactive),0.00481 (inactive),inactive,6.25% (inactive)
CC(C)NC(=O)N1CCOCCOCCN(C(=O)NC(C)C)CCOCCOCC1,513,-16.8% (inactive),-142% (inactive),144,2.53,-2.34,-0.54,13.9% (inactive),-0.538 (inactive),-6.1e-05 (inactive),0.00725 (inactive),inactive,11.9% (inactive)
N#CC1(P(=O)(c2ccccc2)c2ccccc2)CC1,481,-10.9% (inactive),-110% (inactive),143,-0.778,-0.637,-0.322,11.3% (inactive),-0.546 (inactive),-5.6e-05 (inactive),0.00538 (inactive),inactive,5.77% (inactive)
Cc1nnc(C)n1/N=C/c1cc(Br)cc(Br)c1O,354,3.7% (inactive),-46.9% (inactive),156,0.57,0.148,-0.137,1.6e-07% (inactive),-0.368 (inactive),-0.000109 (inactive),0.00748 (inactive),inactive,4.5% (inactive)
CCCc1[nH]nc2c1C(c1c(C)nn(-c3ccccc3)c1Cl)C(C#N)=C(N)O2 (stereo unspecified),673,-3.2% (inactive),-234% (inactive),148,1.26,0.14,-0.117,12.7% (inactive),-0.399 (inactive),-1.9e-06 (inactive),0.00594 (inactive),inactive,-5.65% (inactive)
Cc1nc(Nc2ncc3c(n2)CCCC3=O)nc2ccccc12,372,3.8% (inactive),26.2% (inactive),122,0.317,-0.989,1.03,9.42% (inactive),-0.403 (inactive),-0.000152 (inactive),0.00649 (inactive),inactive,22.8% (inactive)
CC(=O)C1=C(O)C(=O)N(Cc2cccnc2)C1c1ccccc1Cl (stereo unspecified),645,-3.5% (inactive),-41.7% (inactive),140,1.32,-1.67,-1.62,31.1% (inactive),-0.49 (inactive),-0.000254 (inactive),0.00582 (inactive),inactive,10.6% (inactive)
O=C(O)CC(NCc1ccco1)C(=O)OCC1CCCO1 (stereo unspecified),557,-3.4% (inactive),-26.1% (inactive),134,0.185,-1.18,-0.884,5.26% (inactive),-0.369 (inactive),-2.3e-05 (inactive),0.00498 (inactive),inactive,17.1% (inactive)
C=CCn1c(SCC(=O)OC)nc2sc3c(c2c1=O)CCN(C)C3,489,5.2% (inactive),-55.9% (inactive),177,0.349,0.211,-0.762,1.48% (inactive),-0.234 (inactive),-1.8e-05 (inactive),0.00333 (inactive),inactive,-3.61% (inactive)
CCOc1cc(CN2CCOCC2)cc(C(C)=O)c1,617,-3.9% (inactive),-113% (inactive),110,1.86,1.2,-0.466,15.1% (inactive),-0.573 (inactive),-1.5e-05 (inactive),0.00527 (inactive),inactive,38.5% (inactive)
CC(=O)C1(C)OC(N)=C(C#N)C(c2ccccc2)C1(C#N)C#N (stereo unspecified),511,-7.2% (inactive),-76.9% (inactive),155,0.834,-0.296,-1.55,-2.91% (inactive),-0.377 (inactive),2.9e-06 (inactive),0.00393 (inactive),inactive,23.7% (inactive)
CC(C)(C)NC(=O)CSc1nsc(SCC(=O)NC(C)(C)C)c1C#N,601,-26% (inactive),18.9% (inactive),178,-0.466,-1.37,0.955,-4.27% (inactive),-0.412 (inactive),-6.5e-05 (inactive),0.00541 (inactive),inactive,12.4% (inactive)
CC(C)Cc1nc(N2CCCCC2)c(C#N)c2c1CCC2,513,-0.1% (inactive),-91.7% (inactive),135,-1.47,0.461,-0.497,1.6e-07% (inactive),-0.506 (inactive),-3.4e-06 (inactive),0.006 (inactive),inactive; toxic,-3.52% (inactive)
C=CCNC(=O)C(C#N)c1nc2ccccc2nc1N1CCCCCC1 (stereo unspecified),537,-1.4% (inactive),-190% (inactive),178,-1.46,1.13,1.59,15% (inactive),-0.302 (inactive),-1.1e-05 (inactive),-0.000734 (inactive),inactive,10.7% (inactive)
COc1nc(NS(=O)(=O)c2ccc(C)cc2)nc(C)c1Cl,718,3.9% (inactive),-62.9% (inactive),170,-1.13,1.46,-0.341,1.48% (inactive),-0.346 (inactive),-3.1e-05 (inactive),0.00526 (inactive),inactive,-6.39% (inactive)
N#CC1=C2SCC(O)(c3ccccc3)N2C(=O)CC1c1ccccc1 (stereo unspecified),487,0.4% (inactive),-39.3% (inactive),98.1,-0.384,-0.62,2.84,-3.98% (inactive),-0.459 (inactive),-0.00022 (inactive),0.00444 (inactive),inactive,13.3% (inactive)
Cc1ccc(-c2ccccc2NC(=O)C2C3C=CC(C3)C2C(=O)O)o1 (stereo unspecified),553,-2.2% (inactive),-4.5% (inactive),154,0.45,-0.671,-0.083,14% (inactive),-0.352 (inactive),5.5e-06 (inactive),0.00466 (inactive),inactive,7.64% (inactive)
COC(=O)C1C(=O)CC(C)(O)C(C(=O)OC)C1c1ccccc1F (stereo unspecified),586,-1.8% (inactive),-42.2% (inactive),178,-1.74,-0.438,1.61,7.83% (inactive),-0.345 (inactive),-3.4e-05 (inactive),0.00488 (inactive),inactive,-7% (inactive)
CC(=NC1CCCC1)c1c(C)[nH]n(-c2nc3ccccc3s2)c1=O,573,3.4% (inactive),54.6% (inactive),142,0.859,0.776,-1.4,-1.12% (inactive),-0.469 (inactive),-0.000261 (inactive),0.00463 (inactive),inactive,6.63% (inactive)
